This note sets out measurements from PubChem BioAssay.

One may read the inhibition as how much of the control response was suppressed.

Each structure is given as a SMILES string. Activity calls are given as the source filed them.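 The calls were made as follows, unless noted: active = calcium signal ratio cut to more than 3 SD under the fully stimulated control mean yet still positive, in both repeats and the primary screen; inactive = the rest.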

Sequence of Short transient receptor potential channel 4 (Mus musculus) (Q9QUQ5 whole entry, looked up): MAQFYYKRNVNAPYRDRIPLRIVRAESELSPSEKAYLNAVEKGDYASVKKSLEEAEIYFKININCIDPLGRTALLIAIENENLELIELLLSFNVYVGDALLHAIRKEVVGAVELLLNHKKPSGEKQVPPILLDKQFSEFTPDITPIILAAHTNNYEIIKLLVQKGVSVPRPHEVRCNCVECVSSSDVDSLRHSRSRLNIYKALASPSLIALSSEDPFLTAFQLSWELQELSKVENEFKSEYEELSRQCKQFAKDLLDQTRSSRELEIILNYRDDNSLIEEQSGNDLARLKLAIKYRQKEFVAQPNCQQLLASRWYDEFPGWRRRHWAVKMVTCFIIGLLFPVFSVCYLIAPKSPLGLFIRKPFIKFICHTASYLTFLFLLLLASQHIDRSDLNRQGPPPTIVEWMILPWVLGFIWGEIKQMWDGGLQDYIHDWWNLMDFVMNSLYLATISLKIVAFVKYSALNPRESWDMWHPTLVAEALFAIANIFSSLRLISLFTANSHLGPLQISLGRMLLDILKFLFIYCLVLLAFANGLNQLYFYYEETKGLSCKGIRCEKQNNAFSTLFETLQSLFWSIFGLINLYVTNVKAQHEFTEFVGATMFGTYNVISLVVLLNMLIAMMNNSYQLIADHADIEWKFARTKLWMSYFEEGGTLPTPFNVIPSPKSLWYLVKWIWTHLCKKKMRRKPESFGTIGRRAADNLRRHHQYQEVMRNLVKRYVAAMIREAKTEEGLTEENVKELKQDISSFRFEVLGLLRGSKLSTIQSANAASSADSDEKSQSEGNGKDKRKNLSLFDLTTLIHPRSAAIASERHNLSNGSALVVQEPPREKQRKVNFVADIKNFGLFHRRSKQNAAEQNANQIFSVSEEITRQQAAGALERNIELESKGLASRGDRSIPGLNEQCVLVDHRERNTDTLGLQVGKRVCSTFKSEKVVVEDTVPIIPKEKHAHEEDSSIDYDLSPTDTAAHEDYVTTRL

The first experiment addresses Short transient receptor potential channel 4 (Mus musculus) (UniProt Q9QUQ5). As to the kind of experiment: blockers of DAMGO-evoked TRPC4 calcium flux – cell-based, Fluo4, HEK293 TRPC4beta/mu-opioid, confirmation (AID 2636;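 active = calcium signal cut by more than 3 SD below the full-agonist control yet still positive, in both repeats and the earlier primary screen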). As to conditions: at 10 µM; stronger effect = higher value. The procedure, abridged: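 Test system: HEK293 stable line with TRPC4beta plus mu-opioid receptor; Probe or stimulus: DAMGO, mu-opioid agonist, submaximal dose then maximally activating dose; Timing: dye 45 min at room temperature, compound 110 s, submaximal DAMGO 110 s; Technique: kinetic fluorescence of Fluo4 calcium-sensitive dye, calcium influx; Replication: duplicates per compound.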
(In general: Calcium flux is commonly read through the fluorescence of an indicator in the cells.)
Take `CC(C)c1ccc(OCc2ccc(C(=O)N3CCCC3)o2)cc1`: the result was inactive.
Still for that read-out and setting: the same measure for `COc1ccc(-n2cc(CNCc3cnc4ccccn34)c(-c3cccc(F)c3)n2)cc1`: “inactive”; for `COc1ccc(CCN2C(=S)N(C)C(=O)C2CC(=O)Nc2ccc(F)cc2)cc1` (configuration not stated): “inactive”; for `CCOC(=O)C1=NNC(C(=O)c2ccc(Cl)cc2)C1c1ccc(OC)cc1` (configuration not stated): “inactive”.
On the same count and under the same terms, next, `Cc1ccc(C(C)C)c(OCCCCN2CCNCC2)c1`: “inactive”; `CCOC(=O)CSc1nc2ccccc2c(=O)n1C1CCCC1`: “inactive”; `Clc1ccc(Cl)c(OCCCCN2CCNCC2)c1`: “inactive”.
On the same count and under the same terms, next, `COc1ccc(-c2cc(C(=O)N3CC(C)CC(C)C3)c3ccccc3n2)cc1` (configuration not stated): “inactive”; `Cn1c(N2CCC(C(N)=O)CC2)nc2c1c(=O)n(Cc1ccc(Br)cc1)c(=O)n2C`: “inactive”.
On to `OC1(c2ccc(Cl)cc2)CN(c2ccccc2)C2=[N+]1CCS2` (configuration not stated), for which the result was inactive.
Same read-out and setting: next, `CCN(CCCNC(=O)CCCOc1cc(=O)n(C)c2ccccc12)Cc1ccccc1`: “inactive”.
Turning to `O=C(NN/C(=N/S(=O)(=O)c1ccc(Cl)cc1)c1ccccc1)c1cccc(Cl)c1`, the inhibition was 70% (active).
Regarding `CCn1c2ccc(F)cc2c2nnc(NN)nc21`, the outcome was inactive.
As to `CCN(CC)CCOCCOc1ccc(Cl)c2ccccc12`, the outcome was inactive.
For `O=C(NCCCN1CCCC1=O)c1ccc(CNS(=O)(=O)c2ccc(F)cc2)cc1`, the result was inactive.
The same measure, in the same setting: next, `Cc1noc(C)c1COC(=O)[C@@H](NC(=O)c1ccccc1Cl)C(C)C`: “inactive”.
The same measure, in the same setting: the same measure for `C/C=C/Cn1c(SCCCc2ccccc2)nc2c1c(=O)[nH]c(=O)n2C`: “inactive”.
`O=[N+]([O-])c1ccc2c(c1)C=C1CCCCC1(N1CCCC1)O2` (configuration not stated): the outcome was inactive.
The same measure, in the same setting: next, `COc1ccc(CCn2c(=S)[nH]c3cc(C(=O)N4CCOCC4)ccc3c2=O)cc1OC`: “inactive”; `CN(C)CCCCOc1cccc(Br)c1`: “inactive”; `CC1=CC(=O)C(C(C)C)=C/C1=N/OS(=O)(=O)c1ccccc1`: “inactive”.
Still for that read-out and setting: next, `O=C1CC(NS(=O)(=O)c2cccs2)CN1c1ccccc1` (configuration not stated): “inactive”; `OCCNCc1cc(Br)ccc1OCc1ccccc1`: “inactive”.

For another experiment the target is unchanged. As to the kind of experiment: blockers of DAMGO-evoked TRPC4 calcium flux – cell-based, second round, Fluo4, HEK293 TRPC4beta/mu-opioid, 1 µM, confirmation (AID 2637).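 As to inhibition: percent of integrated ratio relative to wells lacking test compound.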 As to conditions: at 1 µM; stronger effect = higher value. An outline of the steps:
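Also added: sequential submaximal then maximal DAMGO stimulation; system: TRPC4beta/mu-opioid receptor HEK293 cells; compound: one dose, 1 µM final; signal: kinetic Fluo4 Ca2+ fluorescence reading; benchmarks: ECmax and compound-free wells; repeats: two replicates; times: Fluo4 loading 45 min at room temperature, compound 110 s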
Consider `COC(=O)c1ccccc1NC(=O)c1cnn2cccnc12`, for which the result was inactive.
The same measure, in the same setting: next, `Cc1cc(Cl)ccc1OC(C)C(=O)Nc1ccccc1N1CCOCC1` (configuration not stated): “inactive”.
As for `CC(C(=O)c1ccc(Br)cc1)[n+]1cccc(NC(=O)c2ccccc2)c1` (configuration not stated), the result was inactive.
Same read-out and setting: the same measure for `Cn1c(SCCOc2ccccc2F)nc2ccccc2c1=O`: “inactive”; for `O=C(CN1CCCN(S(=O)(=O)c2ccc(F)cc2)CC1)Nc1ccccc1Br`: “inactive”.
Consider `Cc1c(CCOC(=O)c2ccccc2)sc[n+]1CC(=O)c1ccc(Br)cc1`, for which the result was inactive.
For `Cc1c(N2C(=O)/C(=C/c3ccccc3)SC2=S)c(=O)n(-c2ccccc2)n1C`, the outcome was inactive.
For the compound `CCOC(=O)Cc1csc(NC(=O)NC2(C(F)(F)F)Oc3cc(Cl)c(Cl)cc3O2)n1`, the inhibition was 41% (active).
Regarding `CCCn1nc(C(=O)NC2CCCc3ccccc32)c2ccccc2c1=O` (configuration not stated), the outcome was inactive.
The same measure, in the same setting: the same measure for `CCOC(=O)c1c(C)n(-c2ccc(C)cc2)c2ccc(OCC(O)CNCC3CCCO3)cc12` (configuration not stated): “inactive”.
Still for that read-out and setting: next, `O=C(NCCCN1CCN(CCCNC(=O)c2cccc(Cl)c2)CC1)c1cccc(Cl)c1`: “inactive”; `COC(=O)[C@@]12CCCCN1[C@H](c1ccc(-c3ccc(C(C)=O)cc3)cc1)[C@@H]1C(=O)N(C)C(=O)[C@@H]12`: “inactive”; `Cc1ccc(CNC(=O)CSc2nc(=O)n3ccccc3n2)cc1`: “inactive”.
Take `CCCCCCc1cc2cc(-c3nnc(-c4ccccc4O)o3)c(=O)oc2cc1O`: the result was inactive.
With `CCCCN(C)CCNC(=O)C1CCCN(S(=O)(=O)c2cccc3nsnc23)C1` (configuration not stated), the outcome was inactive.
Consider `Cc1cccc(NC(=O)CNC(=O)CN2C(=O)NC3(CCCCC3C)C2=O)c1C` (configuration not stated), for which the result was inactive.
The same measure, in the same setting: the same measure for `CC(C)c1ccc(OCc2ccc(C(=O)N3CCCC3)o2)cc1`: “inactive”; for `COc1ccc(-n2cc(CNCc3cnc4ccccn34)c(-c3cccc(F)c3)n2)cc1`: “inactive”.
On the same count and under the same terms, next, `COc1ccc(CCN2C(=S)N(C)C(=O)C2CC(=O)Nc2ccc(F)cc2)cc1` (configuration not stated): “inactive”; `CCOC(=O)C1=NNC(C(=O)c2ccc(Cl)cc2)C1c1ccc(OC)cc1` (configuration not stated): “inactive”; `Cc1ccc(C(C)C)c(OCCCCN2CCNCC2)c1`: “inactive”.
The same measure, in the same setting: the same measure for `CCOC(=O)CSc1nc2ccccc2c(=O)n1C1CCCC1`: “inactive”; for `Clc1ccc(Cl)c(OCCCCN2CCNCC2)c1`: “inactive”; for `COc1ccc(-c2cc(C(=O)N3CC(C)CC(C)C3)c3ccccc3n2)cc1` (configuration not stated): “inactive”.
For the compound `Cn1c(N2CCC(C(N)=O)CC2)nc2c1c(=O)n(Cc1ccc(Br)cc1)c(=O)n2C`, the outcome was inactive.
`OC1(c2ccc(Cl)cc2)CN(c2ccccc2)C2=[N+]1CCS2` (configuration not stated): the result was inactive.
On the same count and under the same terms, the same measure for `CCN(CCCNC(=O)CCCOc1cc(=O)n(C)c2ccccc12)Cc1ccccc1`: “inactive”.
Still for that read-out and setting: the same measure for `O=C(NN/C(=N/S(=O)(=O)c1ccc(Cl)cc1)c1ccccc1)c1cccc(Cl)c1`: “inactive”; for `CCn1c2ccc(F)cc2c2nnc(NN)nc21`: “inactive”; for `CCN(CC)CCOCCOc1ccc(Cl)c2ccccc12`: “inactive”.
Still for that read-out and setting: the same measure for `O=C(NCCCN1CCCC1=O)c1ccc(CNS(=O)(=O)c2ccc(F)cc2)cc1`: “inactive”; for `Cc1noc(C)c1COC(=O)[C@@H](NC(=O)c1ccccc1Cl)C(C)C`: “inactive”.
With `C/C=C/Cn1c(SCCCc2ccccc2)nc2c1c(=O)[nH]c(=O)n2C`, the outcome was inactive.
With `O=[N+]([O-])c1ccc2c(c1)C=C1CCCCC1(N1CCCC1)O2` (configuration not stated), the outcome was inactive.
On the same count and under the same terms, next, `COc1ccc(CCn2c(=S)[nH]c3cc(C(=O)N4CCOCC4)ccc3c2=O)cc1OC`: “inactive”.
Same read-out and setting: next, `CN(C)CCCCOc1cccc(Br)c1`: “inactive”; `CC1=CC(=O)C(C(C)C)=C/C1=N/OS(=O)(=O)c1ccccc1`: “inactive”.
For `O=C1CC(NS(=O)(=O)c2cccs2)CN1c1ccccc1` (configuration not stated), the result was inactive.
Same read-out and setting: the same measure for `OCCNCc1cc(Br)ccc1OCc1ccccc1`: “inactive”.
